Activity calls are given as the source filed them. No cut-off for these calls is given here.
What was measured:
[1] = tested on: Rattus norvegicus; assay: In vivo inhibitory activity against HNE-induced pulmonary hemorrhage was determined in rats after oral administration of 45 mg/kg; type: functional
Summary of the method: (§1)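 Rats were dosed orally 45 min before intratracheal instillation of 100 μg HNE. After 1 h, lungs were lavaged with saline, and BAL hemoglobin was measured spectrophotometrically (536–546 nm) against a Hgb standard curve. Percent inhibition was calculated versus vehicle-treated controls, 5–10 rats per group, as mean ± SEM, with one-way ANOVA and Dunnett's test (p ≤ 0.05).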

[2] = target: T1, Neutrophil elastase (Homo sapiens, UniProt P08246); assay: In vitro inhibitory activity against human neutrophil elastase was determined at a dose of 45 mg/kg; type: organism-based; set-up: dose 45 mg/kg
T1 sequence (P08246 whole entry): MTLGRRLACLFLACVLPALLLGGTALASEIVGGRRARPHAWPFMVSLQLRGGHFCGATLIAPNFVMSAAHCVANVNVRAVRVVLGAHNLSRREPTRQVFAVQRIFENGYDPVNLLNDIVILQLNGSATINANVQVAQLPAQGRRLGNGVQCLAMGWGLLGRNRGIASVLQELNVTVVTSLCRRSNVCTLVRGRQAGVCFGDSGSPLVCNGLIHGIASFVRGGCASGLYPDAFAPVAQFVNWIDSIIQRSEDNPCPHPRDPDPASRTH

[3] = Inhibition of HNE-induced pulmonary hemorrhage when the compound was administered before 30 or 45 min at the dose of 50 mg/kg; not orally active; type: functional, organism-based; set-up: dose 50 mg/kg
[4] = Inhibition of HNE-induced pulmonary hemorrhage when the compound was administered before 30 or 45 min at the dose of 50 mg/kg; Not orally active; type: functional, organism-based; set-up: dose 50 mg/kg
[5] = tested on: Cricetinae gen. sp.; assay: In vivo inhibitory activity against HNE-induced pulmonary hemorrhage was determined in hamsters after oral administration of 25 mg/kg; type: functional
Summary of the method: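 Hamsters were dosed orally 30 min (one case 15 min) before intratracheal instillation of 20 or 10 μg HNE. After 1 h, lungs were lavaged with saline, and BAL hemoglobin was read at 536–546 nm against a Hgb standard curve. Inhibition was calculated versus vehicle controls, 6–19 hamsters per group, as mean ± SEM, with ANOVA and Dunnett's test (p ≤ 0.05).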

[6] = target: T2, Cathepsin G (Homo sapiens) (UniProt P08311); assay: Tested for the ability to inhibit human neutrophil cathepsin G at 0.5 mM
T2 sequence (whole entry): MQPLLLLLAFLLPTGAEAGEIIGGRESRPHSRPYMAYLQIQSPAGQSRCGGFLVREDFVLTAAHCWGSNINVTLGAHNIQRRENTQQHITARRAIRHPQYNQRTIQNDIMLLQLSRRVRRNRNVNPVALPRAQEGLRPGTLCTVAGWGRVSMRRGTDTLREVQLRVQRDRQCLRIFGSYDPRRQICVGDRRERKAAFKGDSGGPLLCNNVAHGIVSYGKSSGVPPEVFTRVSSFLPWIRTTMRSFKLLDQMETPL

[7] = Half life determined from epimerization data at 37 degree C in human blood serum 2; type: ADME, organism-based, Plasma
Summary of the method: (§2)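 The L-L-L or L-L-D diastereomer was held at 37 °C in human blood serum (three individual donors) or human plasma, with a sealed D2O capillary inserted into the NMR tube for lock. Epimerization was followed by 19F NMR spectra, and the half-life was taken from these spectra.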

[8] = Half life determined from epimerization data at 37 degree C in human blood serum 3; type: ADME, organism-based, Plasma; summary of the method: as §2
[9] = target: T3, Neprilysin (Rattus norvegicus) (UniProt P07861); assay: Tested for the ability to inhibit rat kidney enkephalinase at 0.5 mM
T3 sequence (whole entry): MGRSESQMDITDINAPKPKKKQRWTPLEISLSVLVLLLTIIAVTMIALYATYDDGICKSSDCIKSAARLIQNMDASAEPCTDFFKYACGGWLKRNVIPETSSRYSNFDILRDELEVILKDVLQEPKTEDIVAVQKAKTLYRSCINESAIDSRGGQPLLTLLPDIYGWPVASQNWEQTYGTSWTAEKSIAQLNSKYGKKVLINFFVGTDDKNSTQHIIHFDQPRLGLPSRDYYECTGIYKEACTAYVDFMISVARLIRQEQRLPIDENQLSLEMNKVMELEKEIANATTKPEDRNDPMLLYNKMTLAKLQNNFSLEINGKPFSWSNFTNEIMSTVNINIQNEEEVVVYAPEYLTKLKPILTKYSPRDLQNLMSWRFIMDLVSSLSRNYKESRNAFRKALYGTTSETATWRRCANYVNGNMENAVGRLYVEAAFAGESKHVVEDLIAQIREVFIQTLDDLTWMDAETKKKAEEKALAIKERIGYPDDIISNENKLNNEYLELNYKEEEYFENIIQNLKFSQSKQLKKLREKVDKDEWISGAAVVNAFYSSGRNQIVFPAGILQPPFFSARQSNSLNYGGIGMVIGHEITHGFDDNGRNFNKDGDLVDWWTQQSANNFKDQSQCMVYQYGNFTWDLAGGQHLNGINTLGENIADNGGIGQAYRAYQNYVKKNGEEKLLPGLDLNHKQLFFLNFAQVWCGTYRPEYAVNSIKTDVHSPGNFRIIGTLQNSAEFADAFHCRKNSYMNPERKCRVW

[10] = Inhibition of HNE-induced pulmonary hemorrhage when the compound was administered before 30 or 45 min at the dose of 50 mg/kg; orally active; type: functional, organism-based; set-up: dose 50 mg/kg
[11] = tested on: Rattus norvegicus; assay: In vivo inhibitory activity against HNE-induced pulmonary hemorrhage was determined in rats after oral administration of 50 mg/kg; type: functional; summary of the method: as §1
[12] = target: Prothrombin (Bos taurus) (UniProt P00735); assay: Tested for the ability to inhibit bovine thrombin at 0.5 mM
[13] = target: Cathepsin B (Bos taurus) (UniProt P07688); assay: Tested for the ability to inhibit bovine liver cathepsin B at 0.5 mM
[14] = target: Pepsin A (Sus scrofa) (UniProt P00791); assay: Tested for the ability to inhibit pepsin at 0.2 mM
[15] = Half life determined from epimerization data at 25 degree C in buffered saline
[16] = target: T1, Neutrophil elastase; assay: In vitro inhibitory activity against human neutrophil elastase […]; set-up: dose 50 mg/kg
[17] = Half life determined from epimerization data at 37 degree C in human blood plasma; type: ADME, organism-based; summary of the method: as §2
[18] = Half life determined from epimerization data at 25 degree C in Tween 20 (81 mM); conditions: Tween 20 solution (81 mM)
[19] = target: T1, Neutrophil elastase; assay: In vitro inhibitory activity against human neutrophil elastase was determined at a dose of 100 mg/kg; type: organism-based; set-up: dose 100 mg/kg
[20] = tested on: Rattus norvegicus; assay: In vivo inhibitory activity against HNE-induced pulmonary hemorrhage was determined in rats after oral administration of 100 mg/kg; type: functional; summary of the method: as §1
[21] = tested on: Rattus norvegicus; assay: In vivo inhibitory activity against HNE-induced pulmonary hemorrhage was determined in rats after oral administration of 25 mg/kg; type: functional; summary of the method: as §1
[22] = target: T1, Neutrophil elastase; assay: In vitro inhibitory activity against human neutrophil elastase was determined at a dose of 25 mg/kg; type: organism-based; set-up: dose 25 mg/kg
[23] = target: T1, Neutrophil elastase; assay: In vitro inhibitory activity against human neutrophil elastase
Summary of the method: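 HNE was partially purified from human purulent sputum and assayed with MeO-Suc-Ala-Ala-Pro-Val-p-nitroanilide; the assay contained 10% v/v DMSO. Ki was found either from a double-reciprocal plot (four substrate × three inhibitor concentrations) or, assuming competitive inhibition, from three inhibitor concentrations at 0.2 mM substrate (≈Km) using v0/vi = 1 + [I]/Ki,app and Ki = Ki,app/(1 + [S]/Km). Inhibitor was 5–100-fold over enzyme, with no hydration correction.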

Pepsin A (Sus scrofa), sequence (P00791 60-385 limits assumed): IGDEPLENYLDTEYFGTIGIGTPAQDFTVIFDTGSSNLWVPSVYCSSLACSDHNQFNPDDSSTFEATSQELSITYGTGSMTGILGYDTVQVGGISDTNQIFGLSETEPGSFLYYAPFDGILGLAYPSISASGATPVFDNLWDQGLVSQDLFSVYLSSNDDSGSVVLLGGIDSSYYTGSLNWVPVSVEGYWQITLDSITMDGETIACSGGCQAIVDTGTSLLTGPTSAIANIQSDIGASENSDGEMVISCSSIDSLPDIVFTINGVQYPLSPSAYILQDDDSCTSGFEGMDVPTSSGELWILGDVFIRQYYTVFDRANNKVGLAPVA

| Compound | Oral activity [4] | inhibition in vivo at 25 mg/kg [5] [%] | Oral activity [10] | inhibition in vivo at 50 mg/kg [11] [%] | Ki [16] [nM] | further results |
| --- | --- | --- | --- | --- | --- | --- |
| CC(C)[C@H](NC(=O)c1ccco1)C(=O)N1CCC[C@H]1C(=O)N[C@H](C(=O)C(F)(F)C(F)(F)F)C(C)C |  |  |  |  |  | inhibition in vivo at 45 mg/kg [1]: 44%; Ki [2]: 190 nM; Oral activity [3]: inactive |
| CC(C)C(NC(=O)[C@@H]1CCCN1C(=O)[C@@H](NC(=O)c1ccc(C(=O)N2CCN(C(=O)N3CCOCC3)CC2)cc1)C(C)C)C(=O)C(F)(F)C(F)(F)F (some centres undefined) | inactive | 31 |  |  |  |  |
| CC(C)C(NC(=O)[C@@H]1CCCN1C(=O)[C@@H](NC(=O)c1ccc(C(=O)N2CCOCC2)cc1)C(C)C)C(=O)C(F)(F)C(F)(F)F (some centres undefined) |  | 74 | Active | 69 | 25 | inhibition [6]: 15%; half-life [7]: 30 min; half-life [8]: 30 min; inhibition [9]: < 5%; inhibition [12]: < 5%; inhibition [13]: < 5%; inhibition [14]: 40%; half-life [15]: > 200 h; half-life [17]: 30 min; half-life [18]: 70 min |
| CC(C)C(NC(=O)[C@@H]1CCCN1C(=O)[C@@H](NC(=O)c1ccc(C(=O)NS(=O)(=O)c2ccc(Cl)cc2)cc1)C(C)C)C(=O)C(F)(F)C(F)(F)F (some centres undefined) | inactive |  |  |  |  | Ki [19]: 7 nM; inhibition in vivo at 100 mg/kg [20]: -30% |
| CC(C)C(NC(=O)[C@@H]1CCCN1C(=O)[C@@H](NC(=O)C1CCOCC1)C(C)C)C(=O)C(F)(F)C(F)(F)F (some centres undefined) |  |  | Active | 71 | 59 |  |
| CC(C)C(NC(=O)[C@@H]1CCCN1C(=O)[C@@H](NC(=O)c1ccc(NC(=O)N2CCOCC2)cc1)C(C)C)C(=O)C(F)(F)C(F)(F)F (some centres undefined) | inactive |  |  | 26 | 43 |  |
| CC(C)C(NC(=O)[C@@H]1CCCN1C(=O)[C@@H](NC(=O)CCc1cccnc1)C(C)C)C(=O)C(F)(F)C(F)(F)F (some centres undefined) |  | 67 | Active |  |  |  |
| CC(C)C(NC(=O)[C@@H]1CCCN1C(=O)[C@@H](NC(=O)C(C(=O)N1CCOCC1)C(C)C)C(C)C)C(=O)C(F)(F)C(F)(F)F (some centres undefined) |  | 70 | Active |  |  |  |
| CC(C)C(NC(=O)[C@@H]1CCCN1C(=O)[C@@H](NC(=O)CC(=O)N1CCOCC1)C(C)C)C(=O)C(F)(F)C(F)(F)F (some centres undefined) |  |  |  |  |  | inhibition in vivo at 25 mg/kg [21]: 41%; Ki [22]: 70 nM |
| CC(C)C(NC(=O)[C@@H]1CCCN1C(=O)[C@@H](NC(=O)c1ccc(C(=O)N2CCOCC2)nc1)C(C)C)C(=O)C(F)(F)C(F)(F)F (some centres undefined) |  | 61 |  |  |  |  |
| CC(C)C(NC(=O)[C@@H]1CCCN1C(=O)[C@@H](NC(=O)N1CCOCC1)C(C)C)C(=O)C(F)(F)C(F)(F)F (some centres undefined) |  | 69 | Active | 69 | 170 |  |
| CC(C)C(NC(=O)[C@@H]1CCCN1C(=O)[C@@H](NC(=O)c1ccc(C(=O)O)cc1)C(C)C)C(=O)C(F)(F)C(F)(F)F (some centres undefined) | inactive | -3 |  |  |  |  |
| CC(C)[C@H](NC(=O)CN1CCOCC1)C(=O)N1CCC[C@H]1C(=O)N[C@H](C(=O)C(F)(F)C(F)(F)F)C(C)C |  |  | Active | 77 | 60 |  |
| CC(C)[C@H](NC(=O)N(C)C)C(=O)N1CCC[C@H]1C(=O)N[C@H](C(=O)C(F)(F)C(F)(F)F)C(C)C |  |  | Active | 70 |  | Ki [23]: 261 nM |
| CC(C)C(NC(=O)[C@@H]1CCCN1C(=O)[C@@H](NC(=O)c1ccc(S(=O)(=O)N2CCOCC2)cc1)C(C)C)C(=O)C(F)(F)C(F)(F)F (some centres undefined) | inactive | 30 |  |  |  |  |
